Measurements from publication PMC8286830 (Biochemical Journal, 2021).
Several values for one entry are separate records, joined by “and”; a condition that tells them apart may be missing. Identical values can stand only once. Entries after “also recorded” stand apart in the source; their conditions may differ.

Legend:
N-TgCEN1 [1] = assay: Turbidimetry at 340 nm, N-TgCEN1; type: physicochemical, Toxoplasma gondii; conditions: 20 µM, 1 mM CaCl2, 20 mM KCl pH 7.5, 37°C
Summary of the method: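 Recombinant N-domain (1–94) or C-domain (95–169), Ni-affinity purified. A340 followed over time in a 1 cm cuvette. Standard conditions: 20 µM protein, 20 mM Tris–HCl, 20 mM KCl pH 7.5, 1 mM CaCl2, 37°C. Conditions also varied: CaCl2 0–2 mM, temperature 4–45°C, protein 5–50 µM, KCl 0–150 mM, or 600 µM ANS added.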

N-TgCEN1 [2] = assay: DLS particle size of N-TgCEN1; type: physicochemical, Toxoplasma gondii; conditions: 10 µM
Summary of the method: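 Domains produced in E. coli Rosetta: N-domain residues 1–94 and C-domain 95–169. […] 10 µM protein in 20 mM Tris–HCl pH 7.5, 1 mM CaCl2, at selected KCl concentrations or with 600 µM ANS. Samples centrifuged at 21 000 g for ≥30 min; filtered buffers. Hydrodynamic diameter reported as number distribution (633 nm laser, 173°).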

Δ21TgCEN1 [3] = target: T1, Δ21TgCEN1 (Toxoplasma gondii, UniProt A0A125YHX7); assay: Turbidimetry at 340 nm, Δ21TgCEN1; type: physicochemical
T1 sequence (A0A125YHX7 22-169): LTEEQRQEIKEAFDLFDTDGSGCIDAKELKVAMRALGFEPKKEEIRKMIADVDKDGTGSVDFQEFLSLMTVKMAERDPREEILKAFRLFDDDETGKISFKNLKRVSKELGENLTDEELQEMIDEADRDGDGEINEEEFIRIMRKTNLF
Summary of the method: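 Construct lacking residues 1–21 (E. coli Rosetta) at 20 µM in 20 mM Tris–HCl, 20 mM KCl pH 7.5, 1 mM CaCl2, 37°C. A340 followed over time, before and after adding 50 µM synthetic N-terminal peptide (residues 1–21). Peptide alone with CaCl2 run as a control trace.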

Δ21TgCEN1 [4] = target: T1, Δ21TgCEN1; assay: DLS particle size / count rate of Δ21TgCEN1; type: physicochemical; conditions: all other conditions: temperature, protein concentration, KCl, ANS
Summary of the method: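 Recombinant tag-free Δ21TgCEN1 from E. coli Rosetta (Ni affinity, TEV cleavage). For DLS, 10 µM protein in 20 mM Tris–HCl, 20 mM KCl pH 7.5 with 1 mM CaCl2 at 37°C was spun at 21 000 g for ≥30 min, then measured before and after adding 50 µM N21 peptide. Diameter was reported as number distribution. In parallel, A340 turbidity of 20 µM protein was followed over time.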

TgCEN1 [5] = assay: Turbidimetry at 340 nm, TgCEN1 self-assembly; type: physicochemical, Toxoplasma gondii
Summary of the method: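 Full-length protein (E. coli Rosetta) at 20 µM in 20 mM Tris–HCl, 20 mM KCl pH 7.5, 37°C, A340 recorded versus time. Run with 1 mM CaCl2, with 1 mM EGTA, or with EGTA added to Ca2+-saturated protein. Ca2+ series 5–2000 µM, read at 25 min versus metal/protein ratio. Also varied: temperature 4–45°C, protein 5–50 µM, KCl 0–150 mM, and 600 µM ANS.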

TgCEN1 [6] = assay: DLS particle size of TgCEN1; type: physicochemical, Toxoplasma gondii
TgCEN1 [7] = assay: DLS thermal ramping of TgCEN1; type: physicochemical, Toxoplasma gondii; conditions: 5 µM protein, 1 mM CaCl2, pH 7.5
Summary of the method: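 Full-length recombinant protein (E. coli Rosetta) at 5 µM with 1 mM CaCl2 in 20 mM Tris–HCl, 20 mM KCl pH 7.5, clarified by centrifugation. Temperature stepped from 15 to 45°C in 1°C increments, with DLS size measured at each step. Z-average (intensity-weighted mean hydrodynamic size) recorded; midpoint from logistic fit.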

[8] = via N-terminal EF-hands, in vitro; cited from earlier work

B1: N-TgCEN1: N-terminal domain of TgCEN1, 1–94 aa (protein)
chain: MHSRKGASSLPRGRGAGKKTELTEEQRQEIKEAFDLFDTDGSGCIDAKELKVAMRALGFEPKKEEIRKMIADVDKDGTGSVDFQEFLSLMTVKM
modifications: left off: His tag (from the Nickel affinity chromatography), end not stated, cleaved
**Q.** What does the source list for B1?
**A.** turbidity at 340 nm (N-TgCEN1 [1]): no turbidity changes at 340 nm; particle diameter (N-TgCEN1 [2]; 1 mM CaCl2, 20 mM Tris–HCl, 20 mM KCl pH 7.5): 250 ± 1 nm; association at high ionic strength (N-TgCEN1 [2]; selected KCl concentrations, 1 mM CaCl2, DLS): inhibition of association process

B2: Δ21TgCEN1: truncated variant of TgCEN1 lacking the first 21 residues (22–169) (protein)
chain: T1 sequence (A0A125YHX7 22-169)
**Q.** What does the source list for B2?
**A.** turbidity at 340 nm (Δ21TgCEN1 [3]; 1 mM CaCl2, same conditions as full-length (20 µM, 37°C, pH 7.5)): no changes in turbidity at 340 nm; self-assembly process (Δ21TgCEN1 [3]; removal of the first 21 residues, Ca^2+): completely abolished; turbidity or size distribution changes (Δ21TgCEN1 [4]): No changes in turbidity or size distribution

B3: TgCEN1: centrin isoform 1 from Toxoplasma gondii, full-length, overexpressed in E. coli (protein)
chain: MHSRKGASSLPRGRGAGKKTELTEEQRQEIKEAFDLFDTDGSGCIDAKELKVAMRALGFEPKKEEIRKMIADVDKDGTGSVDFQEFLSLMTVKMAERDPREEILKAFRLFDDDETGKISFKNLKRVSKELGENLTDEELQEMIDEADRDGDGEINEEEFIRIMRKTNLF
**Q.** For B3, which “self-assembly at high ionic strength (turbidity at 340 nm)” value (TgCEN1 [5]; 0–150 mM KCl, 20 mM Tris–HCl pH 7.5, 1 mM CaCl2, 37°C) is on record?
**A.** Its value is “clear inhibition of self-assembly process at high ionic strength”.

**Q.** What about the “turbidity at 340 nm” value (TgCEN1 [5]; 20 µM, 1 mM CaCl2, 20 mM Tris–HCl, 20 mM KCl pH 7.5, 37°C) of the same molecule?
**A.** The value was “clear increase in turbidity”.

**Q.** And the “turbidity at 340 nm” value (TgCEN1 [5]; EGTA added to Ca^2+-saturated TgCEN1, 20 µM, pH 7.5, 37°C)?
**A.** Its value is “significantly reduced”.

**Q.** And the “turbidity change on Mg^2+ addition” value (TgCEN1 [5]; Mg^2+ up to 10 mM, data not shown)?
**A.** The value was “No changes in the turbidity profiles”.

**Q.** What about the “self-assembly rate and plateau (turbidity at 340 nm)” value (TgCEN1 [5]; increasing TgCEN1 concentration (5–50 µM), 1 mM CaCl2, 37°C) of the same molecule?
**A.** Its value is “faster self-assembly process and a higher plateau”.

**Q.** What about the “self-assembly rate and plateau (turbidity at 340 nm)” value (TgCEN1 [5]; increasing temperature (4–45°C), 1 mM CaCl2) of the same molecule?
**A.** The value was “increase in the slope of the growth phase at 340 nm and a higher plateau”.

**Q.** What about the “light scattering below threshold concentration” value (TgCEN1 [5]; protein concentrations less than 5 µM) of the same molecule?
**A.** Its value is “Low light scattering”.

**Q.** And the hydrodynamic diameter (TgCEN1 [6]; 10 µM, 1 mM CaCl2, 20 mM Tris–HCl, 20 mM KCl pH 7.5, 37°C, DLS number distribution, no additive)?
**A.** Its hydrodynamic diameter is 570 ± 5 nm and ~570 nm.

**Q.** What about the number-averaged hydrodynamic diameter (TgCEN1 [6]; 10 µM, absence of Ca^2+ (1 mM EGTA), 20 mM Tris–HCl, 20 mM KCl pH 7.5, 37°C, DLS number distribution) of the same molecule?
**A.** The number-averaged hydrodynamic diameter was 7.54 ± 0.01 nm.

**Q.** And the association state (TgCEN1 [6]; 150 mM KCl, 1 mM CaCl2, 37°C)?
**A.** Its association state is “monomeric in solution”.

**Q.** What about the hydrodynamic diameter (TgCEN1 [6]; high ionic strength (KCl), 20 mM Tris–HCl pH 7.5, 1 mM CaCl2, 37°C) of the same molecule?
**A.** The hydrodynamic diameter was ~7 nm.

**Q.** What about the hydrodynamic diameter (TgCEN1 [6]; low salt concentrations, 20 mM Tris–HCl pH 7.5, 1 mM CaCl2, 37°C) of the same molecule?
**A.** Its hydrodynamic diameter is 600–800 nm.

**Q.** What about the z-average hydrodynamic diameter (TgCEN1 [7]; 15°C) of the same molecule?
**A.** The z-average hydrodynamic diameter was ~230 nm.

**Q.** What about the z-average hydrodynamic diameter (TgCEN1 [7]; 45°C) of the same molecule?
**A.** Its z-average hydrodynamic diameter is ~470 nm.

**Q.** What about the “Ca^2+ ions bound” value [8] of the same molecule?
**A.** The value was “two Ca^2+ ions; also recorded: two high affinity Ca^2+-binding sites in the N-lobe”.
